# Source: PubChem (several laboratories)
# PREPL inhibitor: inhibitors of human prolyl oligopeptidase-like enzyme PREPL; Q4J6C6; recombinant PREPL, fluorescence polarization activity-based probe; 320,000 compounds, 0.68% hits; inhibition, % at 5.96 µM; AID 2751;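 also: 0% = enzyme with DMSO and 100% = wells lacking enzyme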
# UBC13 inh: human UBC13 polyubiquitination inhibition; P61088; UBC13 polyubiquitin chain formation, TR-FRET; inhibition, % at 20 µM; 330,000 compounds, 0.47% hits; AID 485273; in the data active = inhibition above about 45%, passing the limit was not always enough
# Target sequence (P61088 whole entry, looked up): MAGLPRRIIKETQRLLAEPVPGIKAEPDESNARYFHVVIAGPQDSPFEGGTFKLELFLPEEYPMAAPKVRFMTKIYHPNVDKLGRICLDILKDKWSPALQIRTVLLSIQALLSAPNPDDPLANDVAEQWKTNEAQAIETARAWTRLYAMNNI
# MEKK2wt PB1 HTS: raises or lowers MEK5 binding to wildtype human MEKK2 PB1 domain | Q9Y2U5 | 290,000 compounds, 1.1% hits | bead flow cytometry, Alexa488-MEK5 binding to MEKK2 WT; actives lie on both sides | AID 1531 | binding response (% of control), % at 10 µM; in the data active = binding response below about 67% or above about 130%
# MEKK3 PB1 HTS: modulators (inhibitors or enhancers) of MEK5 binding to human MEKK3 PB1 domain; 290,000 compounds, 1.4% hits; bead-based flow cytometry, Alexa488-MEK5 binding to MEKK3; actives lie on both sides; 0 = blocked by unlabeled MEK5, 100 = vehicle; binding response (% of control), % at 10 µM; AID 1529;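 active = binding response more than 3 SD above or below the average of its plate-row segment, actives on both sides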;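 also: Alexa488 bead fluorescence after subtracting the streptavidin-only scavenger bead signal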
# MEKK2mut PB1 HTS: signal of MEK5 binding to mutant human MEKK2 PB1 domain; percent response, % at 10 µM; bead flow cytometry, Alexa488-MEK5 binding to MEKK2 mutant; 290,000 compounds, 0.35% hits; AID 1530; in the data active = percent response above about 24%, passing the limit was not always enough
# Apaf1 inhib: inhibitors of human Apaf-1 apoptosome; O14727; reconstituted apoptosome caspase-3 activity, DEVD-Rh110 fluorescence; inhibition, % at 20 µM; 330,000 compounds, 0.71% hits; active = inhibition of at least 40% at 20 µM;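 also: plate controls were DMSO wells for no effect and DEVD-CHO caspase inhibitor wells for full effect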
#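 Material: biochemical Apaf-1 apoptosome reconstitution. Medium: Hepes buffer, pH 7.5. Also added: cytochrome c activation, bis-DEVD rhodamine 110 substrate. Timing: 30 min compound preincubation, 50 min activation, room temperature. Measured by: rhodamine 110 fluorescence at Ex 480/Em 540 nm.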
# MEKK2wt confirm: raises or lowers MEK5 binding to wildtype human MEKK2, retest. shares compounds with MEKK3 PB1 HTS. binding response (% of control), % at 10 µM. bead flow cytometry, Alexa488-MEK5 binding to MEKK2 WT; actives lie on both sides. AID 1892. 5,900 compounds, 2.4% hits; in the data active = binding response below about 16% or above about 210%; inactive = in between
# MEKK2mut-MEK5: signal of MEK5 binding to mutant human MEKK2, retest; shares compounds with MEKK3 PB1 HTS; bead flow cytometry, Alexa488-MEK5 binding to MEKK2 mutant; percent response, % at 10 µM; 5,900 compounds, 2% hits; AID 1893; in the data active = percent response mostly above about 71%, no sharp cut-off; inactive = mostly below about 38%;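 also: higher means compound restores mutant binding toward wildtype level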
# MEKK3 confirm: confirmation of inhibitors of MEK5 binding to human MEKK3; bead flow cytometry, Alexa488-MEK5 binding to MEKK3; stronger effect = lower value; 5,900 compounds, 1.8% hits; shares compounds with MEKK3 PB1 HTS; binding response (% of control), % at 10 µM;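 active = binding response below 72% of control, or above a set upper limit, though filed actives all read lower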;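 also: 100% = DMSO only wells and 0% = binding blocked by excess unlabeled MEK5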
# PREPL confirm: human PREPL inhibition, confirmation; inhibition, % at 5.96 µM; shares compounds with PREPL inhibitor; 2,000 compounds, 67% hits; recombinant PREPL, fluorescence polarization activity probe; AID 2803;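 also: 0% = protein with DMSO and 100% = wells lacking protein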
# Casp3 counter: inhibits human caspase-3 in UBC13 counter-screen; shares compounds with UBC13 inh; Recombinant caspase-3, Caspase-Glo 3/7 luminescence, 60 min; inhibition, % at 20 µM; 1,400 compounds, 4% hits; AID 488856;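 active = mean inhibition across replicates above about 26%, limit read from the data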;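 also: plate controls were DMSO with caspase-3 for no effect and DMSO wells lacking enzyme for full effect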
# Target sequence (P42574 whole entry, looked up): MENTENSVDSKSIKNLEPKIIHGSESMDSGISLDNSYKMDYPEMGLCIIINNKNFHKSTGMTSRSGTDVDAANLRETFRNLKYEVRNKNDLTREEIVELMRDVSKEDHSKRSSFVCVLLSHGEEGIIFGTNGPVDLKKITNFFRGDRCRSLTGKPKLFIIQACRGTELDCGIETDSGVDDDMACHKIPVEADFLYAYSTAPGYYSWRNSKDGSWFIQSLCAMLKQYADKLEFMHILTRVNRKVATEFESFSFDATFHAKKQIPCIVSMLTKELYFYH
# UBC13 confirm: confirmation of human UBC13 polyubiquitin inhibitors; UBC13 polyubiquitination, TR-FRET, biochemical; inhibition, % at 10 µM; AID 488859; shares compounds with UBC13 inh; 1,400 compounds, 68% hits; in the data active = inhibition above about 45%
# The depositor's hits bear a star; · = not tested or not shown. A selection: hits, their analogues and other compounds. The true share with any hit is near 3.1%. Rule as the data show it, unless noted: active = inhibition above about 43%; inactive = the rest.
SMILES,PREPL inhibitor,UBC13 inh,MEKK2wt PB1 HTS,MEKK3 PB1 HTS,MEKK2mut PB1 HTS,Apaf1 inhib,MEKK2wt confirm,MEKK2mut-MEK5,MEKK3 confirm,Casp3 counter,UBC13 confirm,others
Cc1cccc(C)c1NC(=O)COC(=O)COc1ccc2c(C)cc(=O)oc2c1,10,0,96,95,-3,-2,·,·,·,·,·,
CCN(CC)CCC(c1ccc(N(C)C)cc1)c1c(OC)cc(OC)c2c(-c3ccccc3)cc(=O)oc12 (centres undefined),30,50*,178*,111,25*,23,144,22,103,-2,26,
O=C(Cn1cnc2ccccc21)Nc1cccc(S(=O)(=O)N2CCCC2)c1,-2,-9,·,·,·,7,·,·,·,·,·,
O=C(NCCc1ccccn1)c1cc(-c2ccc(Cl)c(Cl)c2Cl)nc2ccccc12,10,8,121,105,19,18,·,·,·,·,·,
Cc1cc(S(=O)(=O)N2CCCC(N(C)CCc3ccccn3)C2)c(C)cc1Cl (centres undefined),2,-2,99,99,1,5,·,·,·,·,·,
COc1ccc(C(=O)NC2CCSc3ccccc32)cc1F (centres undefined),-1,6,103,104,-1,6,·,·,·,·,·,
O=C(/C=C/c1ccccc1[N+](=O)[O-])NC1CCCC1,7,-14,100,100,1,-1,·,·,·,·,·,
CN(C)c1ccc(CNc2ccc3c(c2)ncn3C(C)(C)C)cc1,43*,0,107,103,4,4,·,·,·,·,·,PREPL confirm=28
COc1ccc(C(CCN2CCCC2)c2c(OC)cc(OC)c3c(-c4ccccc4)cc(=O)oc23)cc1 (centres undefined),21,67*,152*,108,20,26,164,45,114,-4,37,
CCCCCCOc1ccc(/C(N)=N/O)cc1,1,5,100,100,7,3,·,·,·,·,·,
COc1cc(OC)c2ccc(=O)oc2c1C(CCN1CCCC1)c1ccc2c(c1)OCO2 (centres undefined),-24,12,101,106,6,12,·,·,·,·,·,
Cc1csc2c(N3CCN(C(=O)NC(C)(C)C)CC3)ncnc12,3,9,109,114,12,-11,·,·,·,·,·,
CCC[C@H](CN[C@@H](CNC)[C@H](C)CC)NCCc1cc(C(F)(F)F)cc(C(F)(F)F)c1,42,86*,158*,104,8,12,176,47,110,5,73*,
CN(C)CCCNc1nc2sc3c(c2c(=O)n1CCc1ccccc1)CCCCC3,68*,49*,183*,111,49,13,166,45,108,-1,73*,
COc1ccccc1-c1nc(C#N)c(N2CCN(c3ccccc3)CC2)o1,48*,4,106,106,4,9,·,·,·,·,·,PREPL confirm=39
Cc1ccc(C2CN(CCC(N)=O)C(=O)CO2)cc1 (centres undefined),1,0,·,·,·,-2,·,·,·,·,·,
COc1ccc(C(CNC(=O)c2cccc(S(=O)(=O)NCc3ccccc3)c2)N(C)C)cc1 (centres undefined),-4,19,121,107,11,12,·,·,·,·,·,
O=c1cc(NCCCO)c2ccccc2o1,9,-3,94,101,1,12,·,·,·,·,·,
CCc1ccc2nc(N(CCCN(C)C)C(=O)c3ccc(S(=O)(=O)N4CCc5ccccc5C4)cc3)sc2c1,-8,87*,176*,106,28*,19,197,60,96,-1,114*,
O=C1c2cc(Cl)ccc2OC2(CCNCC2)C12CC(c1ccc(Cl)cc1)=NO2 (centres undefined),-34,48*,162*,115,20,20,133,15,103,3,41,
C#CCOCCOCCOCCNc1nc(N2CCN(C(=O)C(Cc3ccc(O)cc3)n3cc(C(N)CC(C)C)nn3)CC2)nc(N2CCN(C(=O)C(Cc3cc4ccccc4[nH]3)n3cc(C(N)Cc4ccc(O)cc4)nn3)CC2)n1 (centres undefined),52*,78*,258*,117,112*,35,221*,86*,118,-1,59*,PREPL confirm=51*
COc1cc(CNCCc2c[nH]c3ccccc23)ccc1OCc1ccccc1F,-93,47*,244*,115,60*,17,170,73*,108,-1,44,
CSc1ccccc1NC(=O)CN1CCCCC1,5,-1,99,104,-2,-8,·,·,·,·,·,
